Laboratory results: ChEMBL document CHEMBL1137174, “Synthesis and structural-activity relationships of 3-hydroxyquinazoline-2,4-dione antibacterial agents” (2004)
In brackets after ≈: the same amount, converted by molar mass.

Legend:
[1] = target: DNA gyrase (Escherichia coli) (UniProt P0AES6+P0AES4); assay: Concentration required to inhibit in vitro DNA gyrase activity isolated from Escherichia coli; format: protein-complex assay
Outline: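 DNA gyrase isolated and purified from E. coli H560. The end point is the lowest drug concentration […] that gives detectable cleavage of relaxed bacterial Col E1 plasmid DNA. Cleavage is read by agarose gel electrophoresis with ethidium bromide staining.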

Escherichia coli [2] = assay: Minimum inhibitory concentration required against Gram-negative Escherichia coli WT; format: functional
Outline: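 Standard microtitration MIC determination against wild-type E. coli strain MC4100.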

Escherichia coli [3] = assay: Minimum inhibitory concentration required against Gram-negative Escherichia coli TLC; format: functional
Escherichia coli [4] = assay: Minimum inhibitory concentration required against Gram-negative Escherichia coli LKY; format: functional
Outline: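 Standard microtitration MIC determination against E. coli LKY, a cell-wall-deficient, semi-permeable strain.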

Streptococcus pyogenes = assay: Minimum inhibitory concentration required against Gram-positive Streptococcus pyogenes; format: functional
Enterococcus faecalis = assay: Minimum inhibitory concentration required against Gram-positive Enterococcus faecalis; format: functional
Staphylococcus aureus = assay: Minimum inhibitory concentration required against Gram-positive Staphylococcus aureus; format: functional

Structure (SMILES)	Activity [1] [µM]	MIC (Escherichia coli [2]) [µg/mL]	MIC (Escherichia coli [3]) [µg/mL]	MIC (Escherichia coli [4]) [µg/mL]	MIC (Streptococcus pyogenes) [µg/mL]	MIC (Enterococcus faecalis) [µg/mL]	MIC (Staphylococcus aureus) [µg/mL]
O=c1c2cc(F)c(N3C[C@@H]4CCCN[C@@H]4C3)cc2n(C2CC2)c(=O)n1O	5	8 (≈ 22.2 µM)	1 (≈ 2.77 µM)	2 (≈ 5.55 µM)	32 (≈ 88.8 µM)	64 (≈ 178 µM)	32 (≈ 88.8 µM)
CC(C)(N)[C@@H]1CCN(c2cc3c(cc2F)c(=O)n(O)c(=O)n3C2CC2)C1	2.2	8 (≈ 22.1 µM)	0.5 (≈ 1.38 µM)	2 (≈ 5.52 µM)	32 (≈ 88.3 µM)	16 (≈ 44.1 µM)	16 (≈ 44.1 µM)
O=c1[nH]c2cc(N3CCCC3)c(F)cc2c(=O)n1O	> 100	64 (≈ 241 µM)	16 (≈ 60.3 µM)	32 (≈ 121 µM)	32 (≈ 121 µM)	–	8 (≈ 30.2 µM)
NC1CN(c2cc3c(cc2F)c(=O)n(O)c(=O)n3C2CC2)C1	18	16 (≈ 52.2 µM)	0.5 (≈ 1.63 µM)	0.25 (≈ 0.816 µM)	> 64	–	> 64
O=c1c2cc(F)c(N3CCCC3)cc2n(C2CC2)c(=O)n1O	7	8 (≈ 26.2 µM)	0.13 (≈ 0.426 µM)	0.1 (≈ 0.328 µM)	16 (≈ 52.4 µM)	–	1 (≈ 3.28 µM)
Cn1c(=O)n(O)c(=O)c2cc(F)c(N3CCCC3)cc21	> 100	32 (≈ 115 µM)	8 (≈ 28.6 µM)	16 (≈ 57.3 µM)	> 64	> 64	> 64
CN[C@@H](C)[C@@H]1CCN(c2cc3c(cc2F)c(=O)n(O)c(=O)n3C2CC2)C1	6.2	32 (≈ 88.3 µM)	2 (≈ 5.52 µM)	4 (≈ 11 µM)	2 (≈ 5.52 µM)	16 (≈ 44.1 µM)	16 (≈ 44.1 µM)
NCC1CCN(c2cc3c(cc2F)c(=O)n(O)c(=O)n3C2CC2)C1 (configuration not stated)	–	8 (≈ 23.9 µM)	1 (≈ 2.99 µM)	1 (≈ 2.99 µM)	2 (≈ 5.98 µM)	–	16 (≈ 47.9 µM)
O=c1c2cc(F)c(N3CCCC3)cc2n(CC2CC2)c(=O)n1O	13	32 (≈ 100 µM)	0.5 (≈ 1.57 µM)	0.5 (≈ 1.57 µM)	8 (≈ 25.1 µM)	64 (≈ 200 µM)	8 (≈ 25.1 µM)
O=c1c2cc(F)c(N3CCC(CNCC(F)(F)F)C3)cc2n(C2CC2)c(=O)n1O (configuration not stated)	8	> 64	0.5 (≈ 1.2 µM)	1 (≈ 2.4 µM)	16 (≈ 38.4 µM)	16 (≈ 38.4 µM)	4 (≈ 9.61 µM)
N[C@H]1CCN(c2cc3c(cc2F)c(=O)n(O)c(=O)n3C2CC2)C1	2	1 (≈ 3.12 µM)	0.25 (≈ 0.78 µM)	0.3 (≈ 0.937 µM)	4 (≈ 12.5 µM)	–	32 (≈ 99.9 µM)
C[C@H](N)[C@@H]1CCN(c2cc3c(cc2F)c(=O)n(O)c(=O)n3C2CC2)C1	6.4	8 (≈ 23 µM)	0.12 (≈ 0.344 µM)	0.12 (≈ 0.344 µM)	0.5 (≈ 1.44 µM)	4 (≈ 11.5 µM)	1 (≈ 2.87 µM)
N[C@H]1CCN(c2c(F)cc3c(=O)n(O)c(=O)n(C4CC4)c3c2F)C1	0.28	8 (≈ 23.6 µM)	1 (≈ 2.96 µM)	2 (≈ 5.91 µM)	16 (≈ 47.3 µM)	16 (≈ 47.3 µM)	32 (≈ 94.6 µM)
O=c1c2cc(F)c(N3CCCC3)cc2n(-c2ccc(F)cc2F)c(=O)n1O	> 100	> 64	32 (≈ 84.8 µM)	32 (≈ 84.8 µM)	32 (≈ 84.8 µM)	64 (≈ 170 µM)	64 (≈ 170 µM)
CCn1c(=O)n(O)c(=O)c2cc(F)c(N3CCCC3)cc21	> 100	> 64	1 (≈ 3.41 µM)	2 (≈ 6.82 µM)	32 (≈ 109 µM)	–	32 (≈ 109 µM)
N[C@@H]1[C@H]2CN(c3cc4c(cc3F)c(=O)n(O)c(=O)n4C3CC3)C[C@@H]12	0.7	1 (≈ 3.01 µM)	0.25 (≈ 0.752 µM)	0.25 (≈ 0.752 µM)	2 (≈ 6.02 µM)	4 (≈ 12 µM)	4 (≈ 12 µM)
O=C(O)c1cn(C2CC2)c2cc(N3CCNCC3)c(F)cc2c1=O [CIPROFLOXACIN]	0.4	–	–	–	2 (≈ 6.04 µM)	0.4 (≈ 1.21 µM)	4 (≈ 12.1 µM)
N[C@H]1CCN(c2c(F)cc3c(=O)n(O)c(=O)n(C4CC4)c3c2Cl)C1	1	2 (≈ 5.64 µM)	1 (≈ 2.82 µM)	0.5 (≈ 1.41 µM)	4 (≈ 11.3 µM)	32 (≈ 90.2 µM)	16 (≈ 45.1 µM)
O=c1c2cc(F)c(N3CCCC3)cc2n(Cc2ccccc2)c(=O)n1O	> 100	> 64	16 (≈ 45 µM)	32 (≈ 90 µM)	32 (≈ 90 µM)	> 64	16 (≈ 45 µM)
CN1CC2CN(c3cc4c(cc3F)c(=O)n(O)c(=O)n4C3CC3)CC2C1 (configuration not stated)	7.8	4 (≈ 11.1 µM)	1 (≈ 2.77 µM)	2 (≈ 5.55 µM)	32 (≈ 88.8 µM)	32 (≈ 88.8 µM)	32 (≈ 88.8 µM)
O=c1c2cc(F)c(-n3ccnc3)cc2n(C2CC2)c(=O)n1O	0.4	> 64	2 (≈ 6.62 µM)	8 (≈ 26.5 µM)	64 (≈ 212 µM)	64 (≈ 212 µM)	64 (≈ 212 µM)
